Experimental data from ChEMBL document CHEMBL1156597, “Structure-activity relationship of kahalalide F synthetic analogues” (J Med Chem, 2008).

Assays:
[1] = test system: PANC-1; assay: Cytotoxicity against human PANC1 cells after 48 hrs by SRB assay; assay type: functional; conditions: PANC-1, 48 h; for CC50: read-out: LC50 (the source's name)
Method in brief: (§1)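 Cells grown in RPMI 1640 with 10% FBS and penicillin/streptomycin at 37 °C and 5% CO₂, trypsinized, then seeded at 5 × 10³/well. After 18 h drug-free attachment, samples in DMSO/EtOH/PBS (0.5:0.5:99) were added for 48 h continuous exposure. Cells were fixed with cold TCA (1 h, 4 °C) and stained with SRB (10 min). Tris-solubilized stain read at 490 nm. Triplicate wells, mean ± SD; GI₅₀ derived.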

[2] = test system: SK-BR-3; assay: Cytotoxicity against human SKBR3 cells after 48 hrs by SRB assay; assay type: functional; conditions: SK-BR-3, 48 h; for GI50: read-out: GI50; for CC50: read-out: LC50 (the source's name); method in brief: as §1
[3] = Cytotoxicity against human HeLa-APL cells after 48 hrs by SRB assay; assay type: functional; method in brief: as §1
[4] = test system: K562; assay: Cytotoxicity against human K562 cells after 48 hrs by SRB assay; assay type: functional; conditions: K562, 48 h; for CC50: read-out: LC50 (the source's name); method in brief: as §1
[5] = test system: SK-MEL-28; assay: Cytotoxicity against human SK-MEL-28 cells after 48 hrs by SRB assay; assay type: functional, cell-based; conditions: Homo sapiens, SK-MEL-28, 48 h; for CC50: read-out: LC50 (the source's name); method in brief: as §1
[6] = test system: LoVo; assay: Cytotoxicity against human doxorubicin resistant LoVo cells after 48 hrs by SRB assay; assay type: functional; conditions: for CC50: read-out: LC50 (the source's name); method in brief: as §1
[7] = Cytotoxicity against human IGROV cells after 48 hrs by SRB assay; assay type: functional; conditions: for CC50: read-out: LC50 (the source's name); method in brief: as §1
[8] = Cytotoxicity against human IGROV-ET cells after 48 hrs by SRB assay; assay type: functional; conditions: for CC50: read-out: LC50 (the source's name); method in brief: as §1
[9] = test system: HeLa; assay: Cytotoxicity against human HeLa cells after 48 hrs by SRB assay; assay type: functional; conditions: for CC50: read-out: LC50 (the source's name); method in brief: as §1
[10] = test system: LoVo; assay: Cytotoxicity against human LoVo cells after 48 hrs by SRB assay; assay type: functional; conditions: for CC50: read-out: LC50 (the source's name)
[11] = test system: LNCaP; assay: Cytotoxicity against human LNcaP cells after 48 hrs by SRB assay; assay type: functional; conditions: for CC50: read-out: LC50 (the source's name); method in brief: as §1
[12] = test system: HT-29; assay: Cytotoxicity against human HT29 cells after 48 hrs by SRB assay; assay type: functional, cell-based; conditions: Homo sapiens, HT-29, 48 h; for CC50: read-out: LC50 (the source's name); method in brief: as §1
[13] = test system: A549; assay: Cytotoxicity against human A549 cells after 48 hrs by SRB assay; assay type: functional, cell-based; conditions: Homo sapiens, A549, 48 h; method in brief: as §1
[14] = test system: DU-145; assay: Cytotoxicity against human DU145 cells after 48 hrs by SRB assay; assay type: functional, cell-based; conditions: Homo sapiens, DU-145, 48 h; for CC50: read-out: LC50 (the source's name); method in brief: as §1

C/C=C1\NC(=O)[C@H](Cc2ccccc2)NC(=O)[C@@H](C(C)C)NC(=O)[C@@H]([C@H](C)CC)NC(=O)[C@H](NC(=O)[C@H](NC(=O)[C@H](CCCN)NC(=O)[C@H]2CCCN2C(=O)[C@H](NC(=O)[C@@H](NC(=O)CNC(=O)[C@H](NC(=O)CCCC(C)C)C(C)C)C(C)C)C(C)C)[C@H](C)CC)[C@H](C)OC(=O)[C@H](C(C)C)NC1=O
GI50 [1]: 515 nM | TGI [1]: 1070 nM | CC50 [1]: 1990 nM | TGI [2]: 819 nM | GI50 [2]: 629 nM | CC50 [2]: 512 nM | GI50 [3]: 230 nM | LC50 (concentration giving 50% net cell kill) [3]: 684 nM | TGI [3]: 421 nM | GI50 [4]: 129 nM | TGI [4]: 208 nM | CC50 [4]: 744 nM | GI50 [5]: 283 nM | GI50 ([5]; read-out: GI50): 205 nM | CC50 [5]: 717 nM | GI50 [6]: 2390 nM | TGI [6]: 3040 nM | CC50 [6]: 3850 nM | GI50 [7]: 83.7 nM | GI50 ([7]; read-out: GI50): 80.7 nM | CC50 [7]: 139 nM | GI50 [8]: 232 nM | GI50 ([8]; read-out: GI50): 197 nM | CC50 [8]: 566 nM | GI50 [9]: 250 nM | TGI [9]: 471 nM | CC50 [9]: 755 nM | GI50 [10]: 597 nM | TGI [10]: 1130 nM | CC50 [10]: 828 nM | GI50 [11]: 233 nM | TGI [11]: 988 nM | CC50 [11]: 988 nM | GI50 [12]: 893 nM | TGI [12]: 1850 nM | CC50 [12]: 796 nM | GI50 [13]: 622 nM | GI50 ([13]; read-out: GI50): 524 nM | GI50 [14]: 994 nM | GI50 ([14]; read-out: GI50): 572 nM | CC50 [14]: 1360 nM

C/C=C1\NC(=O)[C@H](Cc2ccccc2)NC(=O)[C@@H](C(C)C)NC(=O)[C@@H]([C@H](C)CC)NC(=O)[C@H](NC(=O)[C@H](NC(=O)[C@H](CCCN)NC(=O)[C@H]2CCCN2C(=O)[C@H](NC(=O)[C@@H](NC(=O)[C@H](CC(C)C)NC(=O)[C@H](NC(=O)CCCC(C)C)C(C)C)C(C)C)C(C)C)[C@H](C)CC)[C@H](C)OC(=O)[C@H](C(C)C)NC1=O
GI50 [1]: 1110 nM | TGI [1]: 1280 nM | CC50 [1]: 1760 nM | TGI [2]: 466 nM | GI50 [2]: 428 nM | CC50 [2]: 360 nM | GI50 [3]: 1170 nM | LC50 (concentration giving 50% net cell kill) [3]: 890 nM | TGI [3]: 1020 nM | GI50 [4]: 542 nM | TGI [4]: 926 nM | CC50 [4]: 1630 nM | TGI [5]: 1210 nM | GI50 ([5]; read-out: GI50): 1270 nM | CC50 [5]: 1140 nM | GI50 [6]: 280 nM | TGI [6]: 244 nM | CC50 [6]: 256 nM | GI50 [7]: 566 nM | GI50 ([7]; read-out: GI50): 637 nM | CC50 [7]: 489 nM | GI50 [8]: 583 nM | GI50 ([8]; read-out: GI50): 754 nM | CC50 [8]: 538 nM | GI50 [9]: 1060 nM | TGI [9]: 1020 nM | CC50 [9]: 983 nM | GI50 [10]: 417 nM | TGI [10]: 459 nM | CC50 [10]: 331 nM | GI50 [11]: 1050 nM | TGI [11]: 964 nM | CC50 [11]: 879 nM | CC50 [12]: 442 nM | GI50 [13]: 602 nM | LC50 [13]: 5.28 µM | GI50 ([13]; read-out: GI50): 637 nM | GI50 [14]: 949 nM | GI50 ([14]; read-out: GI50): 959 nM | CC50 [14]: 944 nM

C/C=C1\NC(=O)[C@H](Cc2ccccc2)NC(=O)[C@@H](C(C)C)NC(=O)[C@@H]([C@H](C)CC)NC(=O)[C@H](NC(=O)[C@H](NC(=O)[C@H](CCCN)NC(=O)[C@H]2CCCN2C(=O)[C@H](NC(=O)[C@@H](NC(=O)[C@@H](NC(=O)[C@H](NC(=O)C2CCC(C)CC2)C(C)C)[C@@H](C)O)C(C)C)C(C)C)[C@H](C)CC)[C@H](C)OC(=O)[C@H](C(C)C)NC1=O (stereo partly specified)
GI50 [1]: 2660 nM | TGI [1]: 4530 nM | CC50 [1]: 2300 nM | TGI [2]: 298 nM | GI50 [2]: 350 nM | CC50 [2]: 1030 nM | GI50 [3]: 633 nM | LC50 (concentration giving 50% net cell kill) [3]: 977 nM | TGI [3]: 810 nM | CC50 [4]: 1810 nM | TGI [5]: 1060 nM | GI50 ([5]; read-out: GI50): 1010 nM | CC50 [5]: 1100 nM | GI50 [6]: 340 nM | TGI [6]: 329 nM | CC50 [6]: 319 nM | GI50 [7]: 477 nM | GI50 ([7]; read-out: GI50): 526 nM | CC50 [7]: 441 nM | GI50 [8]: 503 nM | GI50 ([8]; read-out: GI50): 598 nM | CC50 [8]: 426 nM | GI50 [9]: 904 nM | TGI [9]: 897 nM | CC50 [9]: 892 nM | GI50 [10]: 244 nM | TGI [10]: 280 nM | CC50 [10]: 3200 nM | GI50 [11]: 1070 nM | TGI [11]: 1170 nM | CC50 [11]: 1260 nM | GI50 [12]: 551 nM | TGI [12]: 554 nM | CC50 [12]: 642 nM | LC50 [13]: 1.34 µM | TGI [13]: 1180 nM | GI50 ([13]; read-out: GI50): 1040 nM | GI50 [14]: 788 nM | GI50 ([14]; read-out: GI50): 690 nM | CC50 [14]: 839 nM
